Test results taken from ChEMBL document CHEMBL4004837, “Synthesis and Characterization of Urofuranoic Acids: In Vivo Metabolism of 2-(2-Carboxyethyl)-4-methyl-5-propylfuran-3-carboxylic Acid (CMPF) and Effects on in Vitro Insulin Secretion” (J Med Chem, 2017).

Key:
[1] = (§1) Drug metabolism in CD1 mouse adipose assessed as monoacylglycerol conjugate formation at 6 mg/kg, ip dosed once daily for 3 days followed by dosing of 1:1 mixtures of 2-(2-(Carboxy-13C)ethyl)-4-methyl-5-propylfuran-3-carboxylic-2-13C Acid and test compound on day 4 and 5 measured 1 hr post dose on day 5 by HPLC-MS analysis; type: ADME, organism-based, Adipose tissue; conditions: in vivo
Method in brief: (§2)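 Mice received CMPF 6 mg/kg intraperitoneally for three days, then 1:1 labeled/unlabeled CMPF mixtures on days four and five. On day five they were euthanized 1 h post-dose, and plasma, adipose, muscle and liver were collected. Samples were analysed by HPLC-MS, with MS/MS of product ions. Metabolites were identified by the distinctive isotope patterns from the 1:1 label mixture.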

[2] = AUC in mouse at 1 mg/kg, iv; type: ADME, organism-based; conditions: in vivo
Plasma [3] = assay: (§3) Drug metabolism in CD1 mouse plasma assessed as oxidative metabolites formation at 6 mg/kg, ip dosed once daily for 3 days followed by dosing of 1:1 mixtures of 2-(2-Carboxyethyl)-4-methyl-5-propyl-(3-13C-furan)-3-13Ccarboxylateand test compound on day 4 and 5 measured 1 hr post dose on day 5 by HPLC-MS analysis; type: ADME, organism-based; conditions: in vivo
Method in brief: (§4)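 CMPF given 6 mg/kg i.p. once daily for three days. On days four and five, 1:1 mixtures of stable-isotope-labelled and unlabelled CMPF were dosed. Mice were killed 1 h after the day-five dose. Plasma, adipose, muscle and liver were collected and analysed by HPLC-MS (MS/MS for product ions). Metabolites were identified by their distinctive isotope patterns from the labelled/unlabelled mixture.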

Liver [4] = assay: as §1, with “liver” for “adipose”; type: ADME, organism-based; conditions: in vivo; method in brief: as §2
[5] = Effect on insulin content in KCl-stimulated mouse pancreatic islet at 200 uM incubated for 24 hrs followed by KCl stimulation for 20 mins by HTRF assay; type: ADME, cell-based
Method in brief: (§5)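 Mouse islets treated with compounds at 200 µM. Insulin secretion was then measured under low- and high-glucose GSIS conditions and under KCl stimulation, and intracellular insulin content was measured. Mean of n = 4-5 experiments with SEM.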

[6] = (§6) Drug metabolism in CD1 mouse muscle assessed as loss of C2 carboxyl during fragmentation at 6 mg/kg, ip dosed once daily for 3 days followed by dosing of 1:1 mixtures of 2-(2-Carboxyethyl)-4-methyl-5-(1-propyl-1-13C)furan-3-carboxylic Acid and test compound on day 4 and 5 measured 1 hr post dose on day 5 by HPLC-MS analysis; type: ADME, organism-based, Muscle tissue; conditions: in vivo; method in brief: as §2
Plasma [7] = assay: as §3, with “glycerol conjugate” for “oxidative metabolites”; type: ADME, organism-based; conditions: in vivo; method in brief: as §4
Liver [8] = assay: (§7) Drug metabolism in CD1 mouse liver assessed as monoacylglycerol conjugate formation at 6 mg/kg, ip dosed once daily for 3 days followed by dosing of 1:1 mixtures of 2-(2-Carboxyethyl)-4-methyl-5-propyl-(3-13C-furan)-3-13Ccarboxylateand test compound on day 4 and 5 measured 1 hr post dose on day 5 by HPLC-MS analysis; type: ADME, organism-based; conditions: in vivo; method in brief: as §2
[9] = Effect on insulin content in glucose-stimulated mouse pancreatic islet at 200 uM incubated for 24 hrs followed by glucose stimulation for 20 mins by HTRF assay; type: ADME, cell-based; method in brief: as §5
[10] = as §6, with “2-(2-(Carboxy-13C)ethyl)-4-methyl-5-propylfuran-3-carboxylic-2-13C” for “2-(2-Carboxyethyl)-4-methyl-5-(1-propyl-1-13C)furan-3-carboxylic”; type: ADME, organism-based, Muscle tissue; conditions: in vivo; method in brief: as §2
Plasma [11] = assay: as §7, with “plasma” for “liver”; type: ADME, organism-based; conditions: in vivo; method in brief: as §4
[12] = as §7, with “muscle” for “liver”, “diacylglycerol” for “monoacylglycerol”; type: ADME, organism-based, Muscle tissue; conditions: in vivo; method in brief: as §2
[13] = as §6, with “adipose” for “muscle”, “2-(2-(Carboxy-13C)ethyl)-4-methyl-5-propylfuran-3-carboxylic-2-13C” for “2-(2-Carboxyethyl)-4-methyl-5-(1-propyl-1-13C)furan-3-carboxylic”; type: ADME, organism-based, Adipose tissue; conditions: in vivo; method in brief: as §2
Plasma [14] = assay: Drug metabolism in CD1 mouse plasma assessed as glucuronide conjugate formation at 6 mg/kg, ip dosed once daily for 3 days followed by dosing of 1:1 mixtures of 2-(2-Carboxyethyl)-4-methyl-5-propyl-(3-13C-furan)-3-13Ccarboxylate and test compound on day 4 and 5 measured 1 hr post dose on day 5 by HPLC-MS analysis; type: ADME, organism-based; conditions: in vivo; method in brief: as §4
[15] = as §6, with “2-(2-Carboxyethyl)-4-methyl-5-propyl-(3-13C-furan)-3-13Ccarboxylate” for “2-(2-Carboxyethyl)-4-methyl-5-(1-propyl-1-13C)furan-3-carboxylic Acid”; type: ADME, organism-based, Muscle tissue; conditions: in vivo; method in brief: as §2
[16] = as §1, with “muscle” for “adipose”, “2-(2-Carboxyethyl)-4-methyl-5-(1-propyl-1-13C)furan-3-carboxylic” for “2-(2-(Carboxy-13C)ethyl)-4-methyl-5-propylfuran-3-carboxylic-2-13C”; type: ADME, organism-based, Muscle tissue; conditions: in vivo; method in brief: as §2
Plasma [17] = assay: as §3, with “2-(2-(Carboxy-13C)ethyl)-4-methyl-5-propylfuran-3-carboxylic-2-13C Acid and” for “2-(2-Carboxyethyl)-4-methyl-5-propyl-(3-13C-furan)-3-13Ccarboxylateand”; type: ADME, organism-based; conditions: in vivo; method in brief: as §4
Liver [18] = assay: Drug metabolism in CD1 mouse liver assessed as oxidative metabolites formation at 6 mg/kg, ip dosed once daily for 3 days followed by dosing of 1:1 mixtures of 2-(2-Carboxyethyl)-4-methyl-5-(1-propyl-1-13C)furan-3-carboxylic Acid and test compound on day 4 and 5 measured 1 hr post dose on day 5 by HPLC-MS analysis; type: ADME, organism-based; conditions: in vivo; method in brief: as §2
Plasma [19] = assay: (§8) Drug metabolism in CD1 mouse plasma assessed as diacylglycerol conjugate formation at 6 mg/kg, ip dosed once daily for 3 days followed by dosing of 1:1 mixtures of 2-(2-Carboxyethyl)-4-methyl-5-(1-propyl-1-13C)furan-3-carboxylic Acid and test compound on day 4 and 5 measured 1 hr post dose on day 5 by HPLC-MS analysis; type: ADME, organism-based; conditions: in vivo; method in brief: as §4
Liver [20] = assay: as §1, with “liver” for “adipose”, “glycerol” for “monoacylglycerol”; type: ADME, organism-based; conditions: in vivo; method in brief: as §2
[21] = Drug metabolism in CD1 mouse adipose assessed as glycerol conjugate formation at 6 mg/kg, ip dosed once daily for 3 days followed by dosing of 1:1 mixtures of 2-(2-Carboxyethyl)-4-methyl-5-(1-propyl-1-13C)furan-3-carboxylic Acid and test compound on day 4 and 5 measured 1 hr post dose on day 5 by HPLC-MS analysis; type: ADME, organism-based, Adipose tissue; conditions: in vivo; method in brief: as §2
[22] = as §1, with “muscle” for “adipose”, “diacylglycerol” for “monoacylglycerol”; type: ADME, organism-based, Muscle tissue; conditions: in vivo; method in brief: as §2
[23] = as §6, with “adipose” for “muscle”, “2-(2-Carboxyethyl)-4-methyl-5-propyl-(3-13C-furan)-3-13Ccarboxylate” for “2-(2-Carboxyethyl)-4-methyl-5-(1-propyl-1-13C)furan-3-carboxylic Acid”; type: ADME, organism-based, Adipose tissue; conditions: in vivo; method in brief: as §2
[24] = Initial plasma concentration in mouse at 6 mg/kg, iv; type: ADME, organism-based
[25] = as §3, with “muscle” for “plasma”; type: ADME, organism-based, Muscle tissue; conditions: in vivo; method in brief: as §4
[26] = as §1, with “muscle” for “adipose”; type: ADME, organism-based, Muscle tissue; conditions: in vivo; method in brief: as §2
Plasma [27] = assay: as §8, with “monoacylglycerol” for “diacylglycerol”; type: ADME, organism-based; conditions: in vivo; method in brief: as §4
CYP2D6 = CYP2D6 (Homo sapiens, UniProt P10635); assay: Inhibition of human microsomal CYP2D6 at 10 uM after 3 mins by single quad LC/MS analysis; type: ADME; conditions: microsomes
CYP2C9 = CYP2C9 (Homo sapiens, UniProt P11712); assay: Inhibition of human microsomal CYP2C9 at 10 uM after 10 mins by single quad LC/MS analysis; type: ADME; conditions: microsomes
[28] = AUC in mouse at 3 mg/kg, iv; type: ADME, organism-based; conditions: in vivo

Chain of CYP2D6 (P10635 whole entry): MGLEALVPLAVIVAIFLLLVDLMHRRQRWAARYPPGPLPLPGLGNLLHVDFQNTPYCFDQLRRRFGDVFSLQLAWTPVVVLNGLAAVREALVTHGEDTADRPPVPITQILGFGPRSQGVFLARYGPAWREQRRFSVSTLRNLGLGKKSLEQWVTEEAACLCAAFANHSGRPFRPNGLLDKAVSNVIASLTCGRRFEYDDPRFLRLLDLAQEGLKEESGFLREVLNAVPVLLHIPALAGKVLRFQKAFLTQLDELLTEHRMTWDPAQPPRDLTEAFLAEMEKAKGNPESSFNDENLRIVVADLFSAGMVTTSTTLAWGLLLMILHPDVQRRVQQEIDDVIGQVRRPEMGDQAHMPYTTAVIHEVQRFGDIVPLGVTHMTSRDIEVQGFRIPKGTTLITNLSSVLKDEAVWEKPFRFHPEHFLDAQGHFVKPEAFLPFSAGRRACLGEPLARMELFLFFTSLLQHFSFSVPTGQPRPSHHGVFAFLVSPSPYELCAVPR
Chain of CYP2C9 (P11712 whole entry): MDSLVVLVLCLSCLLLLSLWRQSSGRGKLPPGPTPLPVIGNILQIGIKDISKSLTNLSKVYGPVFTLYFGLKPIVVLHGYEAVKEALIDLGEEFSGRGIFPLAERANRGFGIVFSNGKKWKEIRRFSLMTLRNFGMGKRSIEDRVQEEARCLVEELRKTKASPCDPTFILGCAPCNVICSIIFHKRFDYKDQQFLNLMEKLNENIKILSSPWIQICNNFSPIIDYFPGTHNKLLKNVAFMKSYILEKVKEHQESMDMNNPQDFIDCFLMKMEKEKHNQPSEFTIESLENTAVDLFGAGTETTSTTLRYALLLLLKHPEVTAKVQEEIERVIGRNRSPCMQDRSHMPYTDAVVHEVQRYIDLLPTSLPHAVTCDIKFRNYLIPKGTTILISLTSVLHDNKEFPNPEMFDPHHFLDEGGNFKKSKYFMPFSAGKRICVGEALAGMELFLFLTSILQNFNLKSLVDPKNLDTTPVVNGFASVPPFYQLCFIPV

Q: Which results are given for `CCCc1oc(CCC(=O)O)c(C(=O)O)c1C`?
A: Drug metabolism [1]: Metabolite_Notdetected; AUC [2]: 89.3 µM·h; Drug metabolism (Plasma [3]): Metabolite_Notdetected; Drug metabolism (Liver [4]): Metabolite_Notdetected; Activity [5]: Non-Toxic; Drug metabolism [6]: Metabolite_Detected; Drug metabolism (Plasma [7]): Metabolite_Notdetected; Drug metabolism (Liver [8]): Metabolite_Notdetected; Activity [9]: Non-Toxic; Drug metabolism [10]: Metabolite_Detected; Drug metabolism (Plasma [11]): Metabolite_Notdetected; Drug metabolism [12]: Metabolite_Notdetected; Drug metabolism [13]: Metabolite_Detected; Drug metabolism (Plasma [14]): Metabolite_Detected; Drug metabolism [15]: Metabolite_Detected; Drug metabolism [16]: Metabolite_Notdetected; Drug metabolism (Plasma [17]): Metabolite_Notdetected; Drug metabolism (Liver [18]): Metabolite_Notdetected; Drug metabolism (Plasma [19]): Metabolite_Notdetected; Drug metabolism (Liver [20]): Metabolite_Notdetected; Drug metabolism [21]: Metabolite_Notdetected; Drug metabolism [22]: Metabolite_Notdetected; Drug metabolism [23]: Metabolite_Detected; C0 [24]: 200 to 250 µM; Drug metabolism [25]: Metabolite_Notdetected; Drug metabolism [26]: Metabolite_Notdetected; Drug metabolism (Plasma [27]): Metabolite_Notdetected; inhibition at 0.05 h, 10 µM (CYP2D6): 0%; inhibition at 10 min, 10 µM (CYP2C9): 0%; AUC [28]: 210 µM·h
